Data reported in ChEMBL document CHEMBL1132480, “Synthesis, acid-base behavior, and binding properties of 6-modified myo-inositol 1,4,5-tris(phosphate)s” (J Med Chem, 1999).

Assays:
[1] = target: Inositol 1,4,5-trisphosphate-gated calcium channel ITPR3 (Bos taurus, UniProt Q8WN95); experiment: Binding affinity against Inositol 1,4,5-trisphosphate receptor on bovine adrenal cortex microsomes.
[2] = Equilibrium constant (K1) of the compound.; type: ADME
Method in brief: (§1)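 Stepwise macroscopic protonation constants measured over pH 2.5–10, where each phosphate has one titratable proton. Observed NMR chemical shifts were treated as weighted averages of the shifts of the protonated and deprotonated species.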

[3] = Equilibrium constant (K2) of the compound.; type: ADME; method in brief: as §1
[4] = Equilibrium constant (K3) of the compound.; type: ADME; method in brief: as §1
[5] = Equilibrium constant (K4) of the compound.; type: ADME; method in brief: as §1

Sequence of Inositol 1,4,5-trisphosphate-gated calcium channel ITPR3 (Q8WN95 whole entry): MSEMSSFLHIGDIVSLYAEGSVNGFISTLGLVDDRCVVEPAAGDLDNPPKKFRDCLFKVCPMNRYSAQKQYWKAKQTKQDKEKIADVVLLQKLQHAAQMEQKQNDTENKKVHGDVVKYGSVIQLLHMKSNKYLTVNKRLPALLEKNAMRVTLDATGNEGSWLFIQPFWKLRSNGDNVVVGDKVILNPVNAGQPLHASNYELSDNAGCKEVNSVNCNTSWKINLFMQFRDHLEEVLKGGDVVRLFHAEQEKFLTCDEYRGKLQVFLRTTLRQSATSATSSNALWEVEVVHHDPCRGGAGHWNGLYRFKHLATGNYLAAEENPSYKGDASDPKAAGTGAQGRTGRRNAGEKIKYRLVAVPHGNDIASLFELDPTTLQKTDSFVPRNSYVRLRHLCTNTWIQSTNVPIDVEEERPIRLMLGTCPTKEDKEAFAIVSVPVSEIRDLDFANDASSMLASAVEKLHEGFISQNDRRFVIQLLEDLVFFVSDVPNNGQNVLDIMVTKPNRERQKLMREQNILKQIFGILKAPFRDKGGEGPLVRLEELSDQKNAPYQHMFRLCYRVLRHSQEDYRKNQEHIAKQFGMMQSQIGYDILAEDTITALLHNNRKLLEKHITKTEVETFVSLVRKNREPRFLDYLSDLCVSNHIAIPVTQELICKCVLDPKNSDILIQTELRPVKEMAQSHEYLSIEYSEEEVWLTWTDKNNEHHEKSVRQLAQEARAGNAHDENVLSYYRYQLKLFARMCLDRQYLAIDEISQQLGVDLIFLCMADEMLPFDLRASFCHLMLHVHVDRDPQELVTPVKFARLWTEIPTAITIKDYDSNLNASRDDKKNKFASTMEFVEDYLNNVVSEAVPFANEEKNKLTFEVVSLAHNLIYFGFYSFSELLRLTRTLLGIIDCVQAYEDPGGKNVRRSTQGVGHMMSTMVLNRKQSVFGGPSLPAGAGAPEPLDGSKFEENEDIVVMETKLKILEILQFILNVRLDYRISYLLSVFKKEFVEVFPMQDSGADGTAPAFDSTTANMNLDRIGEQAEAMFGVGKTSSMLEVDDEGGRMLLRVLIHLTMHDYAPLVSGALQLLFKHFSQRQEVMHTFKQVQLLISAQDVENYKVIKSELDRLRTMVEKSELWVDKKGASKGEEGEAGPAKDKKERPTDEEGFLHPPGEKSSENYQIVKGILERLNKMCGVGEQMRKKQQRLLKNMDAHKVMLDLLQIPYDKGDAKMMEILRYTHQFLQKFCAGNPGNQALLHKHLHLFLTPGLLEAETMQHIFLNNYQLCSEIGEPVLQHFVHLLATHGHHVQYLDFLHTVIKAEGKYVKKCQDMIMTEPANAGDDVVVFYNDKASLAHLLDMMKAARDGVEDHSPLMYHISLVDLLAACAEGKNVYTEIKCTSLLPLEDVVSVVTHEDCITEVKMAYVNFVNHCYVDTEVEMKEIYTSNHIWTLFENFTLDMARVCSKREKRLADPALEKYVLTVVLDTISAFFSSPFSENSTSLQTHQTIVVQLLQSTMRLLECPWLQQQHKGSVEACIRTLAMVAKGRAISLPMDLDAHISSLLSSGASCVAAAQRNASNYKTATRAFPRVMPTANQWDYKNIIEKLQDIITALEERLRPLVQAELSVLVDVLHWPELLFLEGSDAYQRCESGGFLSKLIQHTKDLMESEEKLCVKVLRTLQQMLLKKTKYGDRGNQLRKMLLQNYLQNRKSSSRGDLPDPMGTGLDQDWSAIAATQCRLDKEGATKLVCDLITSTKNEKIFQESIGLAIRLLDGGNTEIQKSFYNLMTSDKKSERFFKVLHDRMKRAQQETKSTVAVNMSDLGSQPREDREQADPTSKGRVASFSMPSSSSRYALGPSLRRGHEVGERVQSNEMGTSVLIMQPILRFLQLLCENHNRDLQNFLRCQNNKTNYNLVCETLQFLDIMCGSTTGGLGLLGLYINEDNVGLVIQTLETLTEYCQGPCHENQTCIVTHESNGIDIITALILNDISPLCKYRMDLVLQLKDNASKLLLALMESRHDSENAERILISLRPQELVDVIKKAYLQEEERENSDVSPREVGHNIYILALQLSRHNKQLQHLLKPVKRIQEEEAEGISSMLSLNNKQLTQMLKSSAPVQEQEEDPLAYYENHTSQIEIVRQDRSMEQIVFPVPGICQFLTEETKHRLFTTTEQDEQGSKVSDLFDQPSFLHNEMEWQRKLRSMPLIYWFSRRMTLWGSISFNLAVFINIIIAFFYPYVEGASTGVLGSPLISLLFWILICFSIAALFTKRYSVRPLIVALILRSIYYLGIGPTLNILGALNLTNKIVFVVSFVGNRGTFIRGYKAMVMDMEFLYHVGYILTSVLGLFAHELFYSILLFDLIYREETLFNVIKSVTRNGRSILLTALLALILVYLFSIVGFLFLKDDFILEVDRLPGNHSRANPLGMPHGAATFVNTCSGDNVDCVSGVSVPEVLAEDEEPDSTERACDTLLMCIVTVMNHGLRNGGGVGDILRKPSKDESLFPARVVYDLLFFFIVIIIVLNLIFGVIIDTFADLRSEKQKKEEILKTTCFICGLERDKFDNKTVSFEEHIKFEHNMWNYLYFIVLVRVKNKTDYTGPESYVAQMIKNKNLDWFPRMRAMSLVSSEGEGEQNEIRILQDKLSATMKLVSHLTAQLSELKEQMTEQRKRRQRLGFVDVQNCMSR

| Compound | IC50 [1] | Log K1 [2] | Log K2 [3] | Log K3 [4] | Log K4 [5] |
| --- | --- | --- | --- | --- | --- |
| O=P(O)(O)O[C@@H]1[C@@H](O)[C@@H](O)[C@@H](OP(=O)(O)O)C[C@H]1OP(=O)(O)O | 1000 nM | 8.3 | 6.65 | 5.53 | – |
| N[C@@H]1[C@@H](OP(=O)(O)O)[C@H](OP(=O)(O)O)[C@@H](O)[C@@H](O)[C@H]1OP(=O)(O)O | 5000 nM | 10.69 | 7.35 | 5.58 | 4.62 |
| O=P(O)(O)O[C@@H]1CC[C@@H](OP(=O)(O)O)[C@H](OP(=O)(O)O)C1 | 3900 nM | – | – | – | – |

Now from value to molecule:

| IC50 [1] | Log K1 [2] | Log K2 [3] | Log K3 [4] | Log K4 [5] | Compound |
| --- | --- | --- | --- | --- | --- |
| 2000 nM | 8.76 | 6.64 | 5.56 | – | O=P(O)(O)O[C@@H]1[C@H](O)[C@H](O)[C@@H](OP(=O)(O)O)[C@H](OP(=O)(O)O)[C@H]1F |
| – | 8.01 | 6.39 | 5.4 | – | O=P(O)(O)O[C@@H]1[C@H](O)[C@H](O)[C@@H](OP(=O)(O)O)[C@H](OP(=O)(O)O)[C@@H]1O |
| – | 7.85 | 6.4 | 5.31 | – | O=P(O)(O)O[C@@H]1[C@H](O)[C@H](O)[C@@H](OP(=O)(O)O)[C@H](OP(=O)(O)O)[C@H]1O [INS(1,4,5)P3] |
